# In ChEMBL document CHEMBL1806443, “Novel imidazo[4,5-b]pyridine and triaza-benzo[c]fluorene derivatives: synthesis, antiproliferative activity and DNA binding studies” (Eur J Med Chem, 2011):
# pIC50: −log10 of the molar value.
# How the values were obtained:
# MIA PaCa-2 = assay: Antiproliferative activity against human MIAPaCa2 cells after 72 hrs by MTT assay; type: functional, cell-based; settings: Homo sapiens, MIA PaCa-2, 72 h
# How it was run: (§1)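 Monolayer cells in DMEM with 10% FBS, 2 mM L-glutamine, penicillin and streptomycin at 37 °C, 5% CO2. Seeded at 3000-6000 cells/well by doubling time on day 0. Five 10-fold dilutions (0.01–100 µM) were added and incubated 72 h. MTT read-out, converted to percentage growth. IC50 by linear regression between bracketing concentrations. Quadruplicate points, three independent experiments, ANOVA/Tukey p<0.05.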
# HEp-2 = assay: Antiproliferative activity against human Hep2 cells after 72 hrs by MTT assay; type: functional, cell-based; settings: Homo sapiens, HEp-2, 72 h; how it was run: as §1
# SK-BR-3 [1] = assay: Antiproliferative activity against human SKBR3 cells after 72 hrs by MTT assay; type: functional, cell-based; settings: Homo sapiens, SK-BR-3, 72 h; how it was run: as §1
# HeLa = assay: Antiproliferative activity against human HeLa cells after 72 hrs by MTT assay; type: functional, cell-based; settings: Homo sapiens, HeLa, 72 h; how it was run: as §1
# SK-BR-3 [2] = assay: Cell cycle arrest in human SKBR3 cells assessed as accumulation at subG1 phase at 50 uM after 48 hrs by propidium iodide staining based flow cytometeric analysis (reference value: 2.1 +/- 0.2%); type: functional
# SK-BR-3 [3] = assay: Cell cycle arrest in human SKBR3 cells assessed as accumulation at S phase at 10 uM after 24 hrs by propidium iodide staining based flow cytometeric analysis (reference value: 39.9 +/- 1.5%); type: functional
# WI-38 = assay: Antiproliferative activity against human WI38 cells after 72 hrs by MTT assay; type: cell-based; settings: Homo sapiens, WI-38, 72 h; how it was run: as §1
# SK-BR-3 [4] = assay: Cell cycle arrest in human SKBR3 cells assessed as accumulation at G1 phase at 5 uM after 24 hrs by propidium iodide staining based flow cytometeric analysis (reference value: 39.5 +/- 1.1%); type: functional
# SK-BR-3 [5] = assay: Cell cycle arrest in human SKBR3 cells assessed as accumulation at G1 phase at 10 uM after 24 hrs by propidium iodide staining based flow cytometeric analysis (reference value: 39.5 +/- 1.1%); type: functional
# SK-BR-3 [6] = assay: Cell cycle arrest in human SKBR3 cells assessed as accumulation at S phase at 5 uM after 48 hrs by propidium iodide staining based flow cytometeric analysis (reference value: 40.6 +/- 4.9%); type: functional
# SK-BR-3 [7] = assay: Cell cycle arrest in human SKBR3 cells assessed as accumulation at subG1 phase at 10 uM after 24 hrs by propidium iodide staining based flow cytometeric analysis (reference value: 39 +/- 1.1%); type: functional
# SK-BR-3 [8] = assay: Cell cycle arrest in human SKBR3 cells assessed as accumulation at G1 phase at 5 uM after 48 hrs by propidium iodide staining based flow cytometeric analysis (reference value: 24.7 +/- 1.9%); type: functional
# SK-BR-3 [9] = assay: Cell cycle arrest in human SKBR3 cells assessed as accumulation at G1 phase at 50 uM after 24 hrs by propidium iodide staining based flow cytometeric analysis (reference value: 39.5 +/- 1.1%); type: functional
# SK-BR-3 [10] = assay: Cell cycle arrest in human SKBR3 cells assessed as accumulation at G2/M phase at 50 uM after 48 hrs by propidium iodide staining based flow cytometeric analysis (reference value: 34.7 +/- 3.3%); type: functional
# SK-BR-3 [11] = assay: Cell cycle arrest in human SKBR3 cells assessed as accumulation at subG1 phase at 10 uM after 48 hrs by propidium iodide staining based flow cytometeric analysis (reference value: 2.1 +/- 0.2%); type: functional
# SK-BR-3 [12] = assay: Cell cycle arrest in human SKBR3 cells assessed as accumulation at G2/M phase at 5 uM after 48 hrs by propidium iodide staining based flow cytometeric analysis (reference value: 34.7 +/- 3.3%); type: functional
# SK-BR-3 [13] = assay: Cell cycle arrest in human SKBR3 cells assessed as accumulation at G2/M phase at 50 uM after 24 hrs by propidium iodide staining based flow cytometeric analysis (reference value: 20.6 +/- 2.1%); type: functional
# SK-BR-3 [14] = assay: Cell cycle arrest in human SKBR3 cells assessed as accumulation at G1 phase at 50 uM after 48 hrs by propidium iodide staining based flow cytometeric analysis (reference value: 24.7 +/- 1.9%); type: functional
# SK-BR-3 [15] = assay: Cell cycle arrest in human SKBR3 cells assessed as accumulation at S phase at 50 uM after 24 hrs by propidium iodide staining based flow cytometeric analysis (reference value: 39.9 +/- 1.5%); type: functional
# SK-BR-3 [16] = assay: Cell cycle arrest in human SKBR3 cells assessed as accumulation at G2/M phase at 10 uM after 48 hrs by propidium iodide staining based flow cytometeric analysis (reference value: 34.7 +/- 3.3%); type: functional
# SK-BR-3 [17] = assay: Cell cycle arrest in human SKBR3 cells assessed as accumulation at S phase at 5 uM after 24 hrs by propidium iodide staining based flow cytometeric analysis (reference value: 39.9 +/- 1.5%); type: functional
# SK-BR-3 [18] = assay: Cell cycle arrest in human SKBR3 cells assessed as accumulation at subG1 phase at 5 uM after 48 hrs by propidium iodide staining based flow cytometeric analysis (reference value: 2.1 +/- 0.2%); type: functional
# SK-BR-3 [19] = assay: Cell cycle arrest in human SKBR3 cells assessed as accumulation at S phase at 10 uM after 48 hrs by propidium iodide staining based flow cytometeric analysis (reference value: 40.6 +/- 4.9%); type: functional
# SK-BR-3 [20] = assay: Cell cycle arrest in human SKBR3 cells assessed as accumulation at subG1 phase at 50 uM after 24 hrs by propidium iodide staining based flow cytometeric analysis (reference value: 39 +/- 1.1%); type: functional
# SW-620 = assay: Antiproliferative activity against human SW620 cells after 72 hrs by MTT assay; type: functional, cell-based; settings: Homo sapiens, SW-620, 72 h; how it was run: as §1
# SK-BR-3 [21] = assay: Cell cycle arrest in human SKBR3 cells assessed as accumulation at subG1 phase at 5 uM after 24 hrs by propidium iodide staining based flow cytometeric analysis (reference value: 39 +/- 1.1%); type: functional
# SK-BR-3 [22] = assay: Cell cycle arrest in human SKBR3 cells assessed as accumulation at G1 phase at 10 uM after 48 hrs by propidium iodide staining based flow cytometeric analysis (reference value: 24.7 +/- 1.9%); type: functional
# MCF7 = assay: Antiproliferative activity against human MCF7 cells after 72 hrs by MTT assay; type: functional, cell-based; settings: Homo sapiens, MCF7, 72 h; how it was run: as §1
# SK-BR-3 [23] = assay: Cell cycle arrest in human SKBR3 cells assessed as accumulation at G2/M phase at 5 uM after 24 hrs by propidium iodide staining based flow cytometeric analysis (reference value: 20.6 +/- 2.1%); type: functional
# SK-BR-3 [24] = assay: Cell cycle arrest in human SKBR3 cells assessed as accumulation at G2/M phase at 10 uM after 24 hrs by propidium iodide staining based flow cytometeric analysis (reference value: 20.6 +/- 2.1%); type: functional
# SK-BR-3 [25] = assay: Cell cycle arrest in human SKBR3 cells assessed as accumulation at S phase at 50 uM after 48 hrs by propidium iodide staining based flow cytometeric analysis (reference value: 40.6 +/- 4.9%); type: functional
smiles,measurement,setting,value
Nc1ccc2c(ccc3nc4ncccc4n32)c1,pIC50,MIA PaCa-2,4.32
same,pIC50,HEp-2,4.41
same,pIC50,SK-BR-3 [1],5.53
same,pIC50,HeLa,4.36
same,Activity,SK-BR-3 [2],3.1%
same,Activity,SK-BR-3 [3],34.5%
same,pIC50,WI-38,< 4.00
same,Activity,SK-BR-3 [4],47.1%
same,Activity,SK-BR-3 [5],39.4%
same,Activity,SK-BR-3 [6],59.8%
same,Activity,SK-BR-3 [7],45.8%
same,Activity,SK-BR-3 [8],24.4%
same,Activity,SK-BR-3 [9],33.2%
same,Activity,SK-BR-3 [10],32.5%
same,Activity,SK-BR-3 [11],5.5%
same,Activity,SK-BR-3 [12],15.8%
same,Activity,SK-BR-3 [13],18.7%
same,Activity,SK-BR-3 [14],19.9%
same,Activity,SK-BR-3 [15],48.1%
same,Activity,SK-BR-3 [16],14.8%
same,Activity,SK-BR-3 [17],35.1%
same,Activity,SK-BR-3 [18],1.9%
same,Activity,SK-BR-3 [19],64.2%
same,Activity,SK-BR-3 [20],50.2%
same,pIC50,SW-620,4.46
same,Activity,SK-BR-3 [21],35.7%
same,Activity,SK-BR-3 [22],20.9%
same,pIC50,MCF7,4.14
same,Activity,SK-BR-3 [23],17.7%
same,Activity,SK-BR-3 [24],26.1%
same,Activity,SK-BR-3 [25],47.6%
